Measurements collected from several papers.
Each line is one published result; the experiments were not run side by side.
Matrix: Caco-2

The Papp A→B of O=C(O)c1cn(-c2ccc(-c3ccc(C(=O)N4CCNCC4)cc3)cc2)cc(O)c1=O is reported as 0.2 ×10⁻⁶ cm/s.
The Papp B→A of Cc1c(N(C)C)ccc2cc(C(=O)NS(=O)(=O)c3ccccc3-c3ccccc3)oc12 is reported as 14.3 ×10⁻⁶ cm/s (2 µM, 2 h, pH 7.2).
The Papp B→A of CCCCC(CC)CNC(=N)NC(=N)NCCCCCCNC(=N)NC(=N)NCC(CC)CCCC (stereo not shown) is reported as 0.37 ×10⁻⁶ cm/s (5 µM, 2 h).
CC(C)C[C@H](NC(=O)[C@@H]1COCCCCCC(=O)NCC(=O)N2CCC[C@H]2C(=O)N1)C(=O)[C@@]1(C)CO1 gave a Papp A→B of 0.454 ×10⁻⁶ cm/s (10 µM, 2 h, pH 7.4).
With Cn1nc2c(=O)n(C3CC3)ncc2c1[C@](O)(c1cnc(C(F)(F)F)c(Cl)c1)C(F)(F)F the Papp A→B was 43.4 ×10⁻⁶ cm/s.
The Papp A→B of N#Cc1cc(-c2ccc(C(=O)N3CCNCC3)cc2)ccc1-n1cc(O)c(=O)c(C(=O)O)c1 is reported as 0.3 ×10⁻⁶ cm/s.
With Cc1c(C(=O)O)ccc2c3n(nc12)[C@@H]1[C@H](C3)N(CC2CC2)[C@@]2(C(=O)Nc3cc(Cl)ccc32)[C@H]1c1cccc(Cl)c1F the Papp A→B was 84 ×10⁻⁶ cm/s.
C[C@H]1O[C@@H](O[C@H]2[C@@H](O)C[C@H](O[C@H]3[C@@H](O)C[C@H](O[C@H]4CC[C@@]5(C)[C@H](CC[C@@H]6[C@@H]5C[C@@H](O)[C@]5(C)[C@@H](C7=CC(=O)OC7)CC[C@]65O)C4)O[C@@H]3C)O[C@@H]2C)C[C@H](O)[C@@H]1O gave a Papp A→B of 0.27 ×10⁻⁶ cm/s (5 µM, 2 h).
With N#C[C@@]12C[C@@H]1[C@@H](n1cnc3c(N[C@@H](C4CCC4)C4CC4)nc(I)nc31)[C@H](O)[C@@H]2O the Papp A→B was 5.97 ×10⁻⁶ cm/s.
CCn1cc(C2CC2)c2c(Cc3ccc(C(F)(F)F)nc3)n(C)nc2c1=O has a Papp A→B of 38.7 ×10⁻⁶ cm/s.
